Published values pooled from the literature.
Compare with care: the assays were run in different laboratories.
Target: Dual specificity protein kinase CLK2 (CLK2, Homo sapiens, UniProt P49760)
Technique: competition with immobilised ligand

C=CC(=O)N1CCC(C(=O)NCC(=O)N2CCN(c3nc(-c4cnc(N)nc4C(F)F)nc(N4CCOCC4)n3)CC2)CC1  remaining binding (binding; 1 µM): 91%
c1cncc(-c2cccc(Nc3nccc(NC4CCCCC4)n3)c2)c1  remaining binding (binding; 10 µM): 15%
C[C@@H](c1ccc(-n2cnc3c(N)ncnc32)cc1)N1CCc2nn(C)c(Cc3ccccc3)c2C1=O  remaining binding (binding; 0.1 µM): 79%
CCN1CCN(Cc2ccc(C(=O)Nc3ccc(C)c(Oc4ccc5c(c4)CC(=O)N5)c3)cc2C(F)(F)F)CC1  remaining binding (binding; 1 µM): 100%
O=C(c1ccc(Nc2ncc(Cl)c(-c3cc4ccccc4s3)n2)cc1)N1CCC(N2CCCC2)CC1  remaining binding (binding; 1 µM): 6.7%
CCOC(=O)c1cc2cc(-c3cc(C(=O)NCc4ccc(C(=O)O)cc4)nn3C)ccc2[nH]1  remaining binding (cell-free assay; 0.1 µM): 96%
O=C(NCCCN1CCOCC1)c1ccc(Nc2ncc(Cl)c(-c3ccc(Cl)s3)n2)cc1  remaining binding (binding; 1 µM): 5.7%
Cc1cc(C)c(-n2ccn3nc(-c4cccnc4)cc23)cc1NC(=O)c1cc(C#N)cc(S(F)(F)(F)(F)F)c1  remaining binding (cell-free assay; 0.1 µM): 91%
O=C(c1ccc(Nc2nccc(-c3cc4ccccc4s3)n2)cc1)N1CCC(N2CCCC2)CC1  remaining binding (binding; 1 µM): 39%
COc1cnc(Nc2cccc(S(N)(=O)=O)c2)nc1N1CCN(c2ccccc2)C(=O)C1  remaining binding (binding; 1 µM): 76%
Cc1nc(Cc2cccc(C(F)(F)F)c2)sc1-c1ccc(C(N)=O)nc1  remaining binding (cell-free assay; 1 µM): 100%
O=C(Nc1c[nH]nc1C(=O)NC1CCNCC1)c1cc(F)cc(F)c1  remaining binding (binding; 1 µM): 100%
C[C@H](NC(=O)c1cnc2n1[C@](C)(Cc1ccc(C#N)cc1)C(=O)N2c1cc(Cl)c(F)c(Cl)c1)C(=O)NC1(c2ccccn2)CC1  remaining binding (cell-free assay; 1 µM): 97%
FC(F)(F)Oc1cccc(-c2cnc3ccc(-c4ccncc4)nn23)c1  remaining binding (cell-free assay; 5 µM): 6.2%
